How the values were obtained:
[1] = molecular target: T1, C-X-C chemokine receptor type 3 (Homo sapiens, UniProt P49682); test: Displacement of [125I]CXCL10 from human CXCR3 expressed in mouse BA/F3 cells; type: cell-based, BaF3
T1 sequence (P49682 whole entry): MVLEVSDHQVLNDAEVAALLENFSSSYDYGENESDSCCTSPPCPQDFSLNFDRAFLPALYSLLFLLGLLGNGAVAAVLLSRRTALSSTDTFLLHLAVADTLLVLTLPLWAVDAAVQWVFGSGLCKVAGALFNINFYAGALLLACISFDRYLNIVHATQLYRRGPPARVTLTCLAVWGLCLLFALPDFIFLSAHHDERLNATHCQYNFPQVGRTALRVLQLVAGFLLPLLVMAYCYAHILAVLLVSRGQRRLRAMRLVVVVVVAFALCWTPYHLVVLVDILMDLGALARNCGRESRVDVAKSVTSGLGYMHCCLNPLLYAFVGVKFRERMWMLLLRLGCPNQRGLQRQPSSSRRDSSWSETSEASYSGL
Procedure, shortened: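 Radioligand displacement of 125I-labelled human CXCL10 from recombinant Ba/F3 cells expressing human CXCR3.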

hERG (KCNH2) = hERG (KCNH2) (Homo sapiens, UniProt Q12809); test: Inhibition of human ERG at 10 uM by rubidium efflux assay
Sequence of hERG (KCNH2) (Q12809 whole entry): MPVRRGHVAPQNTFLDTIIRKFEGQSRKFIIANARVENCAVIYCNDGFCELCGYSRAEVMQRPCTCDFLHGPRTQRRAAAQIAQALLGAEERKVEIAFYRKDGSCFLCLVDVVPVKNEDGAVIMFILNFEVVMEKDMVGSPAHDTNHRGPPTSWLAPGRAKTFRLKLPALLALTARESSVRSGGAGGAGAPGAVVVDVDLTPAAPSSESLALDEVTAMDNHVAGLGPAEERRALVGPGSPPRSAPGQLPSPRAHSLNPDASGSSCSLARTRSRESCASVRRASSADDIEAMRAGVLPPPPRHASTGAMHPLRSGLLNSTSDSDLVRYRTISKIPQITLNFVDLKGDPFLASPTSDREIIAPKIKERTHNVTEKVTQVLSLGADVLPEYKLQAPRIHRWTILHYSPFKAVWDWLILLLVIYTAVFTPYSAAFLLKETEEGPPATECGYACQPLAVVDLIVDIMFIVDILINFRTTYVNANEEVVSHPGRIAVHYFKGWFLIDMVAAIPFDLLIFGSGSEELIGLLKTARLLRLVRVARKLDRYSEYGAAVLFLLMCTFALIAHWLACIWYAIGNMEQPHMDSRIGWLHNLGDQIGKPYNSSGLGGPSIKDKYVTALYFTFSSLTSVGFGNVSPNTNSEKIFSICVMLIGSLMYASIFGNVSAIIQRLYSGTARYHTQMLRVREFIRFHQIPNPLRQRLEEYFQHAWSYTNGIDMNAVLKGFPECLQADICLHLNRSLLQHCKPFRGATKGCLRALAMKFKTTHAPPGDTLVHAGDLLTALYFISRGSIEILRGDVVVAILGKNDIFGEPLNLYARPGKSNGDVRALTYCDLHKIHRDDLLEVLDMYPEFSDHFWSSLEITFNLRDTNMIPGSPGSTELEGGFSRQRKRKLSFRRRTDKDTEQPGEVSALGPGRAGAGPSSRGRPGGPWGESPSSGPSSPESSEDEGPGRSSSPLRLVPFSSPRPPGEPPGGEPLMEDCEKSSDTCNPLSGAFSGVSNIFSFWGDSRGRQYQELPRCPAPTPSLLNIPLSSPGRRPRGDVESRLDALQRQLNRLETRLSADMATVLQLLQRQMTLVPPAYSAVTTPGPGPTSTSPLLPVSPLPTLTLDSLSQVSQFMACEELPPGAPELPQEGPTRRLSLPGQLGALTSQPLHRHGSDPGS
Procedure, shortened: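 hERG K+ channel block measured by rubidium efflux with test compound at 10 μM, reported as % inhibition.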

[2] = AUC in rat at 10 mg/kg, po after 6 hrs; details: in vivo

Row | SMILES | IC50 [1] [nM] | AUC at 6 h [2] [µM·h] | inhibition at 10 µM (hERG (KCNH2)) [%]
1 | CC[C@H]1CN(c2nc(N)c(C(N)=O)nc2Cl)CCN1C1CCN(C(CO)c2ccc(Cl)cc2)CC1 (some centres undefined) | 1.9 | – | –
2 | CC[C@H]1CN(c2nc(N)c(C(N)=O)nc2Cl)CCN1C1CCN(Cc2ccc(Cl)cc2[C@H](O)C(N)=O)CC1 | 4.1 | – | 14
3 | CC[C@H]1CN(c2nc(N)c(C(=O)NCCO)nc2Cl)CCN1C1CCN(Cc2ccc(Cl)cc2)CC1 | 0.4 | – | –
4 | CC[C@H]1CN(c2nc(N)c(C(=O)N[C@@H]3CCOC3=O)nc2Cl)CCN1C1CCN(Cc2ccc(Cl)cc2)CC1 | 1.5 | – | –
5 | CC[C@H]1CN(c2nc(N)c(C(=O)NCCNS(=O)(=O)C(F)(F)F)nc2Cl)CCN1C1CCN(Cc2ccc(Cl)cc2)CC1 | 0.9 | – | –
6 | CC[C@H]1CN(c2nc(N)c(C(N)=O)nc2Cl)CCN1C1CCN(Cc2ccc(OC(F)(F)F)cc2)CC1 | 3.7 | – | –
7 | CC[C@H]1CN(c2nc(N)c(C(=O)NCCNS(N)(=O)=O)nc2Cl)CCN1C1CCN(Cc2ccc(Cl)cc2)CC1 | 1.9 | – | –
8 | CC[C@H]1CN(c2nc(N)c(C(N)=O)nc2Cl)CCN1C1CCN(Cc2ccc(Cl)cc2)CC1 | – | 5.1 | –
9 | CC[C@H]1CN(c2nc(N)c(C(=O)NC)nc2Cl)CCN1C1CCN(Cc2ccc(Cl)cc2)CC1 | 0.3 | – | –
10 | CC[C@H]1CN(c2nc(N)c(C(=O)NCC(F)(F)F)nc2Cl)CCN1C1CCN(Cc2ccc(Cl)cc2)CC1 | 0.8 | – | –
11 | CC[C@H]1CN(c2nc(N)c(C(=O)NCCNS(C)(=O)=O)nc2Cl)CCN1C1CCN(Cc2ccc(Cl)cc2)CC1 | 4.4 | – | 39
12 | CC[C@H]1CN(c2nc(N)c(C(=O)NCCO)nc2Cl)CCN1C1CCN(C(=O)c2ccc(Cl)nc2N)CC1 | 3.4 | 5.9 | 17
13 | CC[C@H]1CN(c2nc(N)c(C(=O)NCCNS(N)(=O)=O)nc2Cl)CCN1C1CCN(Cc2ccc(F)c(F)c2)CC1 | 9 | – | 4
14 | CC[C@H]1CN(c2nc(N)c(C(N)=O)nc2Cl)CCN1C1CCN(Cc2ccc(C#N)cc2)CC1 | 8.5 | – | –
15 | CC[C@H]1CN(c2nc(N)c(C(=O)NCC(C)O)nc2Cl)CCN1C1CCN(Cc2ccc(Cl)cc2)CC1 (some centres undefined) | 0.3 | – | –
16 | CC[C@H]1CN(c2nc(N)c(C(=O)NCCS(C)(=O)=O)nc2Cl)CCN1C1CCN(Cc2ccc(Cl)cc2)CC1 | 6.4 | – | –

More lines, main results first:

Row | IC50 [1] [nM] | AUC at 6 h [2] [µM·h] | SMILES | inhibition at 10 µM (hERG (KCNH2)) [%]
17 | 235 | – | CC[C@@H]1CN(C2CCN(C(=O)c3ccc(Cl)cc3)CC2)[C@@H](CC)CN1c1ncc(C(N)=O)nc1C | 13
18 | 8.4 | – | CC[C@H]1CN(c2nc(N)c(C(=O)NCC(C)(C)O)nc2Cl)CCN1C1CCN(Cc2ccc(Cl)cc2)CC1 | –
19 | 1.8 | 3.6 | CC[C@H]1CN(c2ncc(C(=O)NC3CC3)nc2C(F)(F)F)CCN1C1CCN(C(=O)c2ccc(Cl)nc2N)CC1 | 53
20 | – | 0.4 | CCNC(=O)c1cnc(N2CCN(C3CCN(Cc4ccc(Cl)cc4)CC3)[C@@H](CC)C2)c(Cl)c1 | –
21 | 1.5 | – | CC[C@H]1CN(c2ncc(C(=O)NC(C)(C)C)nc2Cl)CCN1C1CCN(C(=O)c2ccc(Cl)nc2N)CC1 | 13
22 | 2.9 | – | CC[C@H]1CN(c2ncc(C(=O)NC[C@@H](C)O)nc2Cl)CCN1C1CCN(C(=O)c2ccc(Cl)nc2N)CC1 | 17
23 | 1.1 | 8.4 | CC[C@H]1CN(c2ncc(C(=O)NC3CC3)nc2C)CCN1C1CCN(C(=O)c2ccc(Cl)cc2)CC1 | 74
24 | 5.4 | – | CC[C@H]1CN(c2ncc(C(N)=O)nc2C)[C@H](C)CN1C1CCN(C(=O)c2ccc(Cl)cc2)CC1 | 9
25 | 1.3 | 9.8 | CC[C@H]1CN(c2ncc(C(=O)NC3CC3)nc2C)[C@H](C)CN1C1CCN(C(=O)c2ccc(Cl)cc2)CC1 | 7
26 | 1.2 | – | CC[C@H]1CN(c2ncc(C(=O)NC3CC3)nc2Cl)CCN1C1CCN(C(=O)c2ccc(Cl)nc2N)CC1 | 19
27 | 18 | – | CC[C@H]1CN(c2ncc(C(N)=O)nc2C)CCN1C1CCN(C(=O)c2ccc(Cl)cc2)CC1 | 6
28 | 2.9 | – | CC[C@H]1CN(c2ncc(C(=O)NCCO)nc2Cl)CCN1C1CCN(C(=O)c2ccc(Cl)nc2N)CC1 | 11
29 | 1.5 | 6.4 | CC[C@H]1CN(c2ncc(C(=O)NC)nc2C(F)(F)F)CCN1C1CCN(C(=O)c2ccc(Cl)nc2N)CC1 | 0
30 | 4 | 30.2 | CC[C@H]1CN(c2ncc(C(N)=O)nc2C)CCN1C1CCN(C(=O)c2ccc(Cl)nc2N)CC1 | 0
31 | 2.5 | – | CC[C@H]1CN(c2ncc(C(N)=O)nc2Cl)CCN1C1CCN(C(=O)c2ccc(Cl)nc2N)CC1 | 7
32 | > 1000 | – | CC[C@H]1CN(c2ncc(C(N)=O)nc2C)[C@@H](C)CN1C1CCN(C(=O)c2ccc(Cl)cc2)CC1 | –
33 | 3.6 | – | CC[C@H]1CN(c2ncc(C(=O)NC)nc2C)CCN1C1CCN(C(=O)c2ccc(Cl)cc2)CC1 | 41
34 | 2 | 2.9 | CCNC(=O)c1cnc(N2CCN(C3CCN(C(=O)c4ccc(Cl)cc4)CC3)[C@@H](CC)C2)c(C)n1 | 44
35 | 0.9 | – | CC[C@H]1CN(c2ncc(C(=O)NC(C)C)nc2Cl)CCN1C1CCN(C(=O)c2ccc(Cl)nc2N)CC1 | 56
36 | 4.2 | – | CC[C@H]1CN(c2ncc(C(=O)NC)nc2C)[C@H](C)CN1C1CCN(C(=O)c2ccc(Cl)cc2)CC1 | 30
37 | 1.9 | 15.3 | CC[C@H]1CN(c2ncc(C(N)=O)nc2C(F)(F)F)CCN1C1CCN(C(=O)c2ccc(Cl)nc2N)CC1 | 0
38 | 2.4 | 12.1 | CC[C@H]1CN(c2ncc(C(=O)NC)nc2C)CCN1C1CCN(C(=O)c2ccc(Cl)nc2N)CC1 | 5
39 | 76 | – | CC[C@H]1CN(c2nc(N)c(C(N)=O)nc2Cl)CCN1C1CCN(C(=O)c2ccc(Cl)cc2)CC1 | –
40 | 1.9 | 22 | CC[C@H]1CN(c2ncc(C(=O)NC3CC3)nc2C)CCN1C1CCN(C(=O)c2ccc(Cl)nc2N)CC1 | 16

Source: ChEMBL document CHEMBL1921733, “III. Identification of novel CXCR3 chemokine receptor antagonists with a pyrazinyl-piperazinyl-piperidine scaffold” (Bioorg Med Chem Lett, 2011)
